Assay outcomes as filed in PubChem BioAssay.
FGF22 binding: binders of human FGF22 protein, primary screen, FGF22 synaptogenesis inhibitor project, biophysical, thermal shift, single point | recombinant FGF22 thermal shift, SYPRO orange fluorescence; percent of sucrose octasulfate shift, DMSO zero | activity (Tm shift, normalised), % at 9.99 µM | actives 1.5% (n = 340,000) | AID 651658, 2012;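 active means mean Tm shift, scaled 0 neutral to 100 positive control, at about 1.3% or above, every replicate too, limit read from the data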
Target sequence (Q9HCT0 whole entry, looked up): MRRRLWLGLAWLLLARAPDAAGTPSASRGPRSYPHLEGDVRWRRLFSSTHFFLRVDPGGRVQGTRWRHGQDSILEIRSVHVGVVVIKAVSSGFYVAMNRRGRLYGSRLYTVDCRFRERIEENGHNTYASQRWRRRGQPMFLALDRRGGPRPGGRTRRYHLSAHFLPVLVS
UCH37 inh: inhibitors of human UCH37 deubiquitinase, primary screen, biochemical, Ub-AMC cleavage, fluorescence; purified proteasome/UCH37; AID 588478, 2011; actives 0.33% (n = 330,000); Ubiquitin carboxyl-terminal hydrolase isozyme L5 (Homo sapiens), Q9Y5K5; inhibition, % (test concentration not listed);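 active means mean inhibition over replicate wells above about 20%, limit read from the data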
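System: Proteasome-associated human UCH37 deubiquitinase; Input: 0.15 nM proteasome in added enzyme buffer; Also added: Ub-AMC substrate from 1 µM stock; Incubation: 30 min compound-proteasome preincubation then 25 min substrate reaction, room temperature; Detection: fluorescence, ex 355 nm, em 460 nm; Read-out: % inhibition of Ub-AMC cleavage fluorescence; Benchmarks: no-proteasome and no-compound wells.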
SIRT5 inh: SIRT5 desuccinylase inhibitors, primary screen, biochemical, fluorescence imaging, single point, set 5; Purified SirT5, succinyl-peptide AMC, trypsin-coupled fluorescence; NAD-dependent protein deacylase sirtuin-5, mitochondrial (Homo sapiens), Q9NXA8; inhibition, % at 15 µM; actives 1.1% (n = 330,000); AID 652115, 2013; in the data active means inhibition above about 15%
Target sequence (Q9NXA8 whole entry, looked up): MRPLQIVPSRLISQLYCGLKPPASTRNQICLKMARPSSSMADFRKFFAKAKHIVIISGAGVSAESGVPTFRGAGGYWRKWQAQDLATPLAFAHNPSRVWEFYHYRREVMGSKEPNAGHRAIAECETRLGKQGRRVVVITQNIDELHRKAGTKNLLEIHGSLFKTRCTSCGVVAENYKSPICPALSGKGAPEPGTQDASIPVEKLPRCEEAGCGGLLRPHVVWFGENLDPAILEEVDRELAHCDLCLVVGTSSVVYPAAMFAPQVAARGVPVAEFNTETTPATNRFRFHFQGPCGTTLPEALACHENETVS
Casp6 inh: human caspase-6 inhibitors, primary screen, biochemical, VEID-R110 fluorescence, single point, set 2. P55212. purified caspase-6, Z-VEID-R110 cleavage fluorescence. inhibition, % at 12.5 µM. actives 0.53% (n = 350,000);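 active means mean inhibition across replicates at least about 35%, with every replicate also reaching that limit, limit read from the data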
NSD2 HMT inh: NSD2 histone methyltransferase inhibitors, primary screen, biochemical, AlphaScreen, single concentration, set 2; Histone-lysine N-methyltransferase NSD2 (Homo sapiens), O96028; NSD2 peptide methylation, 120 min; inhibition, % at 12.5 µM; actives 0.54% (n = 310,000); AID 743445, 2014; in the data active means inhibition above about 50%
A number is an active result; n = inactive; x = no result shown; ! = not confirmed by another sample. Shown are actives, neighbours in structure and some others; about 2.6% of the full set was active somewhere.

SMILES | FGF22 binding | UCH37 inh | SIRT5 inh | Casp6 inh | NSD2 HMT inh
O=C(OCc1cccc([N+](=O)[O-])c1)c1cccnc1 | 43 | n | n | n | n
CCOC(=O)N1CCN(C(=O)CSc2nnc(Cc3ccccc3)o2)CC1 | 43.4 | n | n | n | x
COc1ccc2cc(C(=O)C3CCCN(C(=O)c4csnn4)C3)ccc2c1 (stereo not drawn) | n | n | n | n | n
CC(Cl)c1cc(-c2ncc(C(F)(F)F)cc2Cl)no1 (stereo not drawn) | 43.6 | 29.5 | n | n | n
O=C(O)c1cccc(Cn2c(Cl)c(/C=N/NC(=O)c3cc4ccccc4cc3O)sc2=O)c1 | n | x | 24 | 42 | n
COc1ccc(C(=O)C2CCCN(C(=O)c3cccnc3OC)C2)cc1F (stereo not drawn) | 44 | n | n | n | n
CC(=O)c1cc(N2CCOCC2)ccc1[N+](=O)[O-] | n | n | 15.5 | n | n
CO[C@H]1CN(C)C(=O)c2cc(NC(=O)C3CCC3)ccc2OC[C@@H](C)N(Cc2ccncc2)C[C@@H]1C | n | x | n | x | x
CC(C)CC#Cc1ccc2c(c1)O[C@H](CN(C)C(=O)NC1CCCC1)[C@H](C)CN([C@H](C)CO)S2(=O)=O | n | x | 13 | n | x
C[C@@H](NC(=O)C[C@@H]1CC[C@H](NC(=O)Nc2ccc3c(c2)OCO3)[C@H](CO)O1)c1ccccc1 | n | x | n | n | x
CCOCCn1c(N2CCN(c3ccccc3)CC2)nc2c1c(=O)[nH]c(=O)n2C | 43 | n | n | n | n
O=S(=O)(/C=C/c1ccccc1)N1CCc2ccccc2C1 | n | n | n | n | n
CCCCn1c(N)c(N(CC(C)C)C(=O)CC(NC(=O)c2ccccc2)c2ccccc2)c(=O)[nH]c1=O (stereo not drawn) | n | n | n | 65 | n
C[c-]1[c-](C)[c-](C)[c-](C)[c-]1C.[Fe].c1cc2nccc(N3CCCC3)[c-]2c1 (stereo not drawn) | n | n | n | 38! | x
O=S(=O)(NCc1ccccn1)c1cc(C(F)(F)F)ccc1Cl | 43.3 | n | n | n | n
CCCCCCN1C=CC(=C/C=C(\C#N)C(=O)OCC)C=C1 | x | 21 | x | x | n
Cc1ccc(S(=O)(=O)Nc2ccc3c(c2)CC(=O)N([C@@H](C)CO)C[C@@H](C)[C@@H](CN(C)C(=O)Nc2c(C)noc2C)O3)cc1 | n | x | n | x | x
C[C@@H]1CN([C@H](C)CO)C(=O)c2c(c3ccccc3n2C)-c2ccccc2CO[C@@H]1CN(C)C(=O)Nc1ccc(F)cc1 | n | x | n | n | x
C[C@@H]1CN([C@@H](C)CO)C(=O)c2cc(Br)cnc2O[C@H]1CN(C)C(=O)c1ccccc1F | n | x | 15! | n | x
Cc1c(C(=O)N2CCOCC2)c(S(=O)(=O)Nc2ccc(F)cc2)c(C)n1C | n | n | n | n | n
Cc1nc(CSc2nsc(/C=C/N(C)C)c2C#N)cs1 | n | n | n | n | x
CN(c1ccc(OCC(=O)NCc2cccnc2)cc1)S(=O)(=O)c1ccc(Cl)cc1 | 43 | n | n | n | n
CN(Cc1ccccc1)S(=O)(=O)c1ccc(OCC(=O)NCc2cccnc2)cc1 | n | n | n | n | n
CCCCCCCCN1C(=O)[C@H](CC(=O)NCCCOC)C[C@@]2(C(=O)OC)CCCCC=C12 | n | x | n | n | x
Cc1ccccc1S(=O)(=O)N[C@H]1CC[C@@H](CCNS(=O)(=O)c2cccc(F)c2)O[C@@H]1CO | n | x | n | n | x
SMILES | FGF22 binding | UCH37 inh | SIRT5 inh | Casp6 inh | NSD2 HMT inh
CCOC(=O)c1c(C)[nH]c(C)c1S(=O)(=O)NCC1CCN(Cc2ccc(C)cc2)CC1 | n | n | n | n | x
CO[C@@H]1CN(C)C(=O)c2cc(NC(=O)C3CCCCC3)ccc2OC[C@H](C)NC[C@H]1C | x | x | n | n | x
Cc1ccccc1NC(=O)C1CCCN(S(=O)(=O)c2cnc[nH]2)C1 (stereo not drawn) | n | n | x | 91.1 | x
COCC(=O)N1[C@H](C#N)[C@H](c2ccccc2-c2cccc(F)c2)[C@H]1CO | n | x | 24 | n | x
C[C@@H]1CN([C@@H](C)CO)C(=O)c2cc(-c3cccc(F)c3)cnc2O[C@H]1CN(C)C(=O)Nc1cc(F)ccc1F | n | x | 23.2 | n | x
CC(c1ccon1)N(C)Cc1c(C(=O)N(C)Cc2ccccc2)nc2ccccn12 (stereo not drawn) | 43.1 | n | n | n | n
CN(C)CCCNC(=O)C[C@@H]1C=C[C@@H](NC(=O)Cc2cccnc2)[C@@H](CO)O1 | x | x | n | n | x
COc1ccc(S(=O)(=O)Nc2ccc3c(c2)C(=O)N([C@@H](C)CO)C[C@@H](C)[C@H](CN(C)Cc2ccncc2)OCCCC[C@H](C)O3)cc1 | n | x | 17 | n | x
COc1cccc(C2C(C#N)=C(N)OC3=C2C(=O)CC(c2ccco2)C3)c1OCc1ccc(F)cc1 (stereo not drawn) | x | n | x | x | n
COC(=O)CCC(=O)OC1(C)C(=O)C=C2C=C(C3CC3)N(CCCCO)C=C2C1=O (stereo not drawn) | n | n | n | 37 | x
CCOC(=O)c1c(C)[nH]c(C)c1C(=O)COC(=O)/C=C/c1cccc(Cl)c1 | x | n | x | x | n
C[C@@H]1CN([C@H](C)CO)C(=O)Cc2cc(NS(=O)(=O)c3cccs3)ccc2O[C@@H]1CN(C)S(C)(=O)=O | n | x | n | n | x
CC(C)C#Cc1ccc2c(c1)O[C@H](CN(C)Cc1ccccc1)[C@@H](C)CN([C@H](C)CO)S2(=O)=O | n | x | n | n | x
C=CCNC(=O)[C@H]1[C@@H]2C(=O)O[C@@H](c3ccccc3)[C@@H](c3ccccc3)N2[C@@H](c2ccccc2OCCO)[C@]12C(=O)Nc1ccc(C#CC3(O)CCCCCC3)cc12 | 33.5 | x | 16.8 | n | x
O=C(CON=Cc1ccccc1)Nc1ccccc1C(=O)N1CCOCC1 | x | n | x | x | x
CC(C)(C)[S@@](=O)N1Cc2cc(C(=O)N3CCCCC3)nc(-c3cccc(Br)c3)c2[C@H]1CCO | x | x | n | n | x
O=C(O)CCN1C(=O)/C(=C\c2ccncc2)SC1=S | n | n | n | n | n
C[C@H]1CN([C@@H](C)CO)S(=O)(=O)c2ccc(-c3cccc(F)c3)cc2O[C@H]1CN(C)S(=O)(=O)c1ccc(F)cc1 | n | x | 20 | n | x
O=S(=O)(c1ccc(F)cc1)c1nc(-c2ccco2)oc1Nc1ccccc1 | n | n | 112.0 | n | n
C[C@H]1CN([C@@H](C)CO)C(=O)c2cc(NC(=O)CCC(F)(F)F)ccc2O[C@@H]1CN(C)S(=O)(=O)c1cn(C)cn1 | n | x | n | n | x
C[C@@H]1CN([C@@H](C)CO)S(=O)(=O)c2ccc(/C=C/c3ccccc3)cc2O[C@H]1CN(C)C(=O)c1ccc2c(c1)OCO2 | n | x | 26.6 | n | x
Cc1cccc(C=NNC(=O)c2cc(C3CC3)nc3ccccc23)n1 | x | n | x | x | x
